# Screens (PubChem)
# TAAR1 agonist – agonists of human TAAR1; CHO RD-HGA16 TAAR1, Fluo-8 calcium fluorescence; vehicle wells 0%, saturating PEA agonist 100%; Q96RJ0; AID 624467; activation, % at 3 µM; hit rate 0.99% among 360,000;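 active = activation above the mean activation of all test compounds in the run plus 3 SD, cut at about 38% in these data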
# Target sequence (Q96RJ0 whole entry, looked up): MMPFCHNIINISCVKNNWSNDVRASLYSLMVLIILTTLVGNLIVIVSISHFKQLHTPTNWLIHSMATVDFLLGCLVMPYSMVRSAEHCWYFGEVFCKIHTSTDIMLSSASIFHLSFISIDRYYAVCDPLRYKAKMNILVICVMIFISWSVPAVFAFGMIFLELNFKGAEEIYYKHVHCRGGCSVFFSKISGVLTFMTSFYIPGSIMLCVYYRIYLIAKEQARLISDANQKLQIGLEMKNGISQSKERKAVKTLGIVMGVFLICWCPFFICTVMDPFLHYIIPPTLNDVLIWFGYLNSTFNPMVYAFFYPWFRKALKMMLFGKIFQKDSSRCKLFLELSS
#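 Assay system – CHO-derived RD-HGA16 cells with stable Gα16 and human TAAR1 · Compound dosing – one-point dosing at 3 µM (nominal) · Incubation – 17-24 h seeding, 75 min 37 °C dye, 30 min RT · Measured by – kinetic Fluo-8 calcium fluorescence · Control set – DMSO vehicle as 0%, PEA at EC100 as 100% · Repeats – single well for each compound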
# OX1R antag-1 – human HCRTR1 antagonism | O43613 | CHO/OX1R cells, Fluo-8 calcium fluorescence, orexin A | inhibition, % at 5 µM | hit rate 0.43% among 330,000 | AID 434989;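 active = inhibition above its plate's threshold, mean inhibition of all tested compounds on the plate plus 3 SD, cut at about 37% in these data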;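 note: 0% = orexin A challenge wells and 100% = SB-334867-A antagonist wells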
# GalR3 antagonist – human GalR3 antagonism; hit rate 0.44% among 360,000; HEK293 GalR3-CNG cAMP membrane potential fluorescence; galR3 body fused to GalR1 C-terminus; inhibition, % at 3 µM; O60755;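 active = inhibition above the screen-wide average plus 3 SD, cut at about 13% in these data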;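 note: forskolin and galanin both at EC90 stimulate the cells; cAMP rise reported by CNG channel membrane potential dye signal; 0% = forskolin plus galanin with DMSO and 100% = forskolin alone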
# Target sequence (O60755 1-299 limits assumed): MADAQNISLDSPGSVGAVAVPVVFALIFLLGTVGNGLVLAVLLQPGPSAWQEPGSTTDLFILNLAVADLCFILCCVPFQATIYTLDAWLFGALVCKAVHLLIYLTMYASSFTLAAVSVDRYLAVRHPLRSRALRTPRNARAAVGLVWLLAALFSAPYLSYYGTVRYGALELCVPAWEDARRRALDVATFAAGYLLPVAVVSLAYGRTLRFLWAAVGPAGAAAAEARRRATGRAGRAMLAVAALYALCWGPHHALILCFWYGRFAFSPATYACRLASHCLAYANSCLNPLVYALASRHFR
# TAAR1 antagonist – human TAAR1 antagonism. Q96RJ0. CHO RD-HGA16 TAAR1, Fluo-8 calcium fluorescence, antagonist. AID 624466. hit rate 1.5% among 360,000. inhibition, % at 3 µM;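 active = inhibition above a per-plate cutoff, the mean inhibition of test compounds on that plate plus 3 SD, cut at about 49% in these data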;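 note: 0% = DMSO plus EC80 beta-PEA response and 100% = DMSO alone without agonist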
#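 Test system – hTAAR1-expressing CHO RD-HGA16 cells, Gα16-coupled · Reagent – β-PEA at EC80 concentration, post-compound challenge · Compound dosing – 3 µM, single point · Timing – 140 s kinetic read after compound, 140 s after agonist · Detection – Fluo-8 intracellular calcium dye fluorescence, real-time kinetic reads · Control set – DMSO and EC80 PEA controls · Repeats – n of 1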
# OX1R antag-2 – blocks the human orexin 1 receptor; OX1R-expressing cells, FRET antagonist read-out; inhibition, % at 6.6 µM; hit rate 1.8% among 330,000; in the data active = inhibition mostly above about 38%, no sharp cut-off; inactive = mostly below about 40%;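 note: 0% = agonist challenge alone and 100% = reference antagonist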
# CHO parental Ca – counter-screen: ATP calcium response change in parental CHO cells; parental CHO-K1, ATP-induced calcium, Fluo-8 fluorescence; inhibition, % at 5.6 µM; hit rate 0.63% among 330,000; AID 463079;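 active = inhibition above that plate's mean sample inhibition plus 3 SD, cut at about 26% in these data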;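 note: 0% = ATP-challenged DMSO wells and 100% = DMSO wells without ATP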
#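 Test system: untransfected parental CHO cell line; also added: ATP stimulus; dosing: 5.6 µM, single dose; signal: calcium-sensitive Fluo-8 fluorescence; measure: percent inhibition of ATP-evoked calcium rise, normalized to controls; benchmarks: low control ATP plus DMSO, high control DMSO only; replication: one well per compound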
# TAAR1 ag confirm – human TAAR1 agonism, confirmed; shares compounds with TAAR1 agonist; CHO RD-HGA16 TAAR1, Fluo-8 calcium fluorescence; scaled: DMSO 0%, maximal phenethylamine 100%; activation, % at 3 µM; hit rate 82% among 2,400; AID 651783;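 active = activation above a cutoff set at the run's mean compound activation plus 3 SD, cut at about 39% in these data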
# Ga16 nonsel ag – counter-screen for TAAR1 agonists: nonselective agonists in parental cells | shares compounds with TAAR1 agonist | CHO-Ga16 parental, Fluo-8 calcium fluorescence; normalized to maximal ATP response, DMSO zero | activation, % at 3 µM | hit rate 50% among 2,400 | AID 651787;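 active = activation above the run cutoff, the mean activation over all tested wells plus 3 SD, cut at about 12% in these data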;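 note: 0% = DMSO wells and 100% = maximal ATP response on the peak over basal ratio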
# TAAR1 desens – TAAR1 response desensitization, agonist counter-screen | hit rate 46% among 2,400 | shares compounds with TAAR1 agonist | CHO RD-HGA16 hTAAR1, Fluo-8 calcium, beta-PEA response inhibition | inhibition, % at 3 µM | AID 651951;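 active = inhibition above the run cutoff, the mean inhibition of all test compounds plus 3 SD, cut at about 49% in these data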;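 note: beta-PEA stimulus applied at its EC80; loss of beta-PEA calcium signal after compound pretreatment read as receptor desensitization; 0% = DMSO with beta-PEA at EC80 and 100% = DMSO alone without agonist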
# Ga16 antag count – counter-screen for TAAR1 agonists: nonselective Ga16 antagonists | shares compounds with TAAR1 agonist | CHO-Ga16 ATP-induced calcium, Fluo-8 fluorescence | inhibition, % at 3 µM | hit rate 39% among 2,400 | AID 651952;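 active = inhibition above the plate's mean compound inhibition plus 3 SD, computed per plate, cut at about 22% in these data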;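 note: 0% = EC80 ATP with DMSO and 100% = DMSO wells without ATP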
# * = called active by the depositor; · = not tested or not shown; ! = not active in a repeat. Compounds with a hit are over-represented: about 4.2% of the library has one in this group of screens.
SMILES,TAAR1 agonist,OX1R antag-1,GalR3 antagonist,TAAR1 antagonist,OX1R antag-2,CHO parental Ca,TAAR1 ag confirm,Ga16 nonsel ag,TAAR1 desens,Ga16 antag count
O=S1(=O)N=C2CCCCCN2C(c2ccccc2)N1 (stereo not drawn),-0.4,-1.5,-6.8,16.7,5.1,4.7,·,·,·,·
NC(N)=N/N=C/c1c(Cl)cccc1Cl,61.1*,-11.3,-3.1,54.5*!,6.2,-7.3,87.8*,1.6,91.2*,8.8
COC(=O)C1=C(C)NC(=O)NC1c1ccc(-c2ccc(Cl)cc2)o1 (stereo not drawn),4.8,-33.2,-2.2,0.2,14.1,-10.5,·,·,·,·
Cc1noc(C)c1NC(=O)Nc1ccc2c(c1)C(=O)N([C@H](C)CO)C[C@H](C)[C@@H](CN(C)C(=O)NC(C)C)O2,2.1,10.5,1.9,3.2,3.5,-1.5,·,·,·,·
CC1CC(C)CN(S(=O)(=O)c2ccc3oc(=O)ccc3c2)C1 (stereo not drawn),-0.5,-27.4,4.7,-19.1,24.8,-18.1,·,·,·,·
Cc1[nH]n(-c2ccccc2)c(=O)c1C=NCCc1ccccc1,59.1*,0.7,-4.4,45.0,22.9,-8.2,90.9*,0.3,41.2,2.2
O[C@@H](c1cc(C(F)(F)F)nc2c(C(F)(F)F)cccc12)[C@H]1CCCCN1,45.2*,-10.4,·,30.1,3.1,13.2,51.4*,24.4*,42.9,37.0*
CC(Sc1nn(-c2ccccc2)c(=S)s1)C(=O)NCC1CCCO1 (stereo not drawn),-0.7,-13.3,-5.4,1.3,4.7,-10.7,·,·,·,·
COc1ccc(C(CNC(=O)c2cccc(N(C)C)c2)N2CCCC2)cc1 (stereo not drawn),-0.7,-26.2,-4.3,-6.7,11.6,-14.7,·,·,·,·
CN(CC(=O)NC(=O)NC1CCCCC1)CC(=O)Nc1ccc(OC(F)(F)F)cc1,9.2,-3.8,-6.3,-2.5,1.4,-16.9,·,·,·,·
Oc1ccc(C[C@@H]2CNCCN2CCC23CC4CC(CC(C4)C2)C3)cc1,48.5*,-0.3,4.8,4.7,15.6,9.3,62.4*,30.9*,40.8,42.2*
COc1ccc(N(C(=O)CCl)C(C(=O)NCCc2ccccc2)c2cccs2)cc1Cl (stereo not drawn),40.1*,-11.1,-5.8,28.3,21.7,-8.9,33.5,-0.7,18.1,19.5
Cc1c(NC(=S)NC(=O)Cc2ccccc2)cccc1C(=O)O,8.8,-6.2,-3.9,11.9,5.5,1.6,·,·,·,·
Cc1nn(C)c(C)c1S(=O)(=O)NCCc1ccc(Cl)cc1,11.2,-17.6,-5.5,-20.7,5.2,-6.1,·,·,·,·
Cc1cccc(CSC(=N)N)c1,66.7*,-17.2,-4.8,40.2,21.4,-1.8,93.4*,5.4,67.6*,5.6
CC(C)NC(=O)c1ccc2c(c1)N(CC(=O)N1CCCC1)C(=O)C(C)(C)O2,-0.1,14.2,-5.6,-0.6,-3.2,12.7,·,·,·,·
Cc1ccc(S(=O)(=O)N/N=C/c2ccc(OC3CSC3)cc2)cc1,91.3*,84.5*,-2.8,93.1*,-5.1,56.0*,98.0*,56.2*,96.7*,71.2*
COc1ccccc1Nc1cc(C(=O)NCc2cccnc2)c2ccccc2n1,11.5,-29.8,3.6,35.9,10.0,-23.7,·,·,·,·
CCn1nnc(NC(=O)c2ccc(-c3ccccc3[N+](=O)[O-])o2)n1,2.4,-6.8,-7.2,-0.1,9.8,-2.7,·,·,·,·
COc1cc(C(=O)NC(=S)NNC(=O)[C@H]2C[C@@H]2c2ccccc2)cc(OC)c1OC,74.0*,-18.6,-2.7,-6.6,5.6,-7.1,37.3,42.6*,24.3,13.7
CCOc1ccc(CCNC(=O)CCCn2nc(C)c3c(C)n(-c4ccccc4)nc3c2=O)cc1,-1.7,-32.9,-6.2,-20.4,13.2,-37.9,·,·,·,·
C#CCOc1ccc(/C=C2/C(=O)NN(c3ccc(F)cc3)C2=O)cc1OC,99.4*,-1.6,-8.2,13.7,-7.4,-1.7,91.9*,55.2*,43.7,18.3
CC1(c2ccc(Cl)cc2)NC(=O)N(CC(=O)Nc2ccc3c(c2)OCO3)C1=O (stereo not drawn),58.9*,·,-5.2,35.8,·,·,76.5*,23.7*,54.2*,24.0*
COc1cccc(Nc2nc(NCCO)c3ccccc3n2)c1,49.7*,-9.4,-3.6,33.5,25.2,-17.1,79.8*,2.3,60.2*,1.7
COC(=O)Nc1sc2c(c1C(=O)NCc1ccco1)CCC2,8.0,-28.0,-8.1,-3.4,5.0,-25.4,·,·,·,·
SMILES,TAAR1 agonist,OX1R antag-1,GalR3 antagonist,TAAR1 antagonist,OX1R antag-2,CHO parental Ca,TAAR1 ag confirm,Ga16 nonsel ag,TAAR1 desens,Ga16 antag count
CCc1nnc(NC(=O)Cc2cc(OC)c(OC)c(OC)c2)s1,0.3,-15.9,-4.5,4.4,1.3,-10.3,·,·,·,·
C=CCOC(=O)C(=O)/C=C/c1coc2ccccc2c1=O,53.4*,-9.7,-0.6,15.8,12.8,4.6,36.1,22.5*,-3.7,12.8
NNC(=O)Cc1csc(-c2ccccc2)n1,-0.9,-32.2,-1.4,5.0,6.6,-19.6,·,·,·,·
Cc1ccc(NC(=S)NN2CCN(C)CC2)c(C)c1,4.6,4.2,-3.0,8.4,18.2,-4.3,·,·,·,·
O=C(Nc1nnc(-c2ccccc2)o1)c1ccc(Cl)cc1,76.3*,1.0,2.5,24.8,23.3,-7.1,18.7,16.3*,7.8,14.5
O=C(NCCc1ccccc1)c1coc(=O)c(Br)c1,87.3*,·,-7.2,80.2*,·,·,94.4*,0.6,79.7*,7.6
c1ccc(CCN2CN=C(Nc3nc4ccccc4s3)NC2)cc1,78.8*,-33.1,-5.0,51.0*,9.5,-55.8,40.0*,-0.2,10.5,3.0
CCOc1ccc(/C=N/NC(=O)c2nnn(-c3nonc3N)c2-c2ccc(OCC)cc2)cc1,66.3*,-22.3,2.9,-14.9,13.3,-20.3,57.4*,26.0*,9.3,13.8
Cc1c(Br)c([N+](=O)[O-])nn1CC(=O)N1CCc2ccccc2C1,62.9*,-24.4,2.2,-22.0,29.0,-6.1,59.9*,2.0,15.3,7.0
O=C1c2cccc3c(O)ccc(c23)C(=O)N1Cc1ccco1,132.0*,·,-3.2,39.0,·,·,158.0*,187.5*,74.1*,79.9*
CC(=O)Nc1cccc(-c2cn3ccc(C)cc3n2)c1,-1.4,-22.2,1.6,3.4,14.6,-15.7,·,·,·,·
CCCN1CCN(C(=O)Nc2ccc(OCC)cc2)CC1,10.7,-2.7,-1.2,6.1,12.0,-2.1,·,·,·,·
